According to ChEMBL document CHEMBL1132970, “Synthesis of N-substituted 4-(4-hydroxyphenyl)piperidines, 4-(4-hydroxybenzyl)piperidines, and (+/-)-3-(4-hydroxyphenyl)pyrrolidines: selective antagonists at the 1A/2B NMDA receptor subtype” (J Med Chem, 2000):

Columns and labels:
[1] = biological target: Glutamate NMDA receptor; Grin1/Grin2c (Rattus norvegicus, UniProt P35439+Q00961); assay: Inhibitory activity against Xenopus oocytes expressing rat N-Methyl-D-aspartate (NR1A/2C) Receptor subtype.; assay type: cell-based, Oocyte
Procedure, shortened: (§1)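 Electrophysiology on oocytes expressing each NMDA subunit combination. IC50 from curve fitting of concentration-inhibition data pooled from 1-7 separate experiments.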

[2] = biological target: Glutamate NMDA receptor; Grin1/Grin2a (Rattus norvegicus, UniProt P35439+Q00959); assay: Inhibitory activity against Xenopus oocytes expressing rat N-Methyl-D-aspartate (NR1A/2A) Receptor subtype.; assay type: cell-based, Oocyte; procedure, shortened: as §1
[3] = biological target: Glutamate NMDA receptor; Grin1/Grin2b (Rattus norvegicus, UniProt P35439+Q00960); assay: Inhibitory activity against Xenopus oocytes expressing rat N-Methyl-D-aspartate (NR1A/2B) Receptor subtype.; assay type: cell-based, Oocyte; procedure, shortened: as §1
D(2) dopamine receptor = D(2) dopamine receptor (Rattus norvegicus, UniProt P61169); assay: Inhibition of [3H]-raclopride binding at Dopamine receptor D2 in rat brain membranes.; assay type: cell membranes
Procedure, shortened: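 Rat striatal membranes, washed in 50 mM Tris-HCl pH 7.4, assayed in 120 mM NaCl/5 mM KCl/50 mM Tris-HCl pH 7.4. 200 µg membrane protein with 3 nM [3H]raclopride; nonspecific binding with 300 µM sulpiride. Nine concentrations in duplicate; IC50 by sigmoidal curve fit.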

[4] = biological target: T1, Adrenergic receptor alpha-1 (Rattus norvegicus, UniProt P15823+P23944+P43140); assay: Inhibition of [3H]prazosin binding at alpha-1 adrenergic receptor in rat brain cortical membranes.; assay type: cell membranes, Membrane
T1 sequence (P15823 whole entry): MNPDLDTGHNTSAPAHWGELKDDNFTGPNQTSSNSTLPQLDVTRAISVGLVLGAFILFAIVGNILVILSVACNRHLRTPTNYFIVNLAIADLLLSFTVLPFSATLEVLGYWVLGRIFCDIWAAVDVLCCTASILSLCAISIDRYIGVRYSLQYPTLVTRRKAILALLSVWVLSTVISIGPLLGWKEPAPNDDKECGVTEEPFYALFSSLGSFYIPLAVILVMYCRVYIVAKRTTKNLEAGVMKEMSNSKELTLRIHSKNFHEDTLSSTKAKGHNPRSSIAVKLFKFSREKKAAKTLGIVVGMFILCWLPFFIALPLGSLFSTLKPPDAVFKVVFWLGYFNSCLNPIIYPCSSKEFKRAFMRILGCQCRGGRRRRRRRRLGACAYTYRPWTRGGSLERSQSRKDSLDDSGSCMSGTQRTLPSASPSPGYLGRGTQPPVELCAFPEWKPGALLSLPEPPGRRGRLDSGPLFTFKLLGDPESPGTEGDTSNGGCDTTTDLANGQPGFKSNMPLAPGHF
T1 sequence (P23944 whole entry): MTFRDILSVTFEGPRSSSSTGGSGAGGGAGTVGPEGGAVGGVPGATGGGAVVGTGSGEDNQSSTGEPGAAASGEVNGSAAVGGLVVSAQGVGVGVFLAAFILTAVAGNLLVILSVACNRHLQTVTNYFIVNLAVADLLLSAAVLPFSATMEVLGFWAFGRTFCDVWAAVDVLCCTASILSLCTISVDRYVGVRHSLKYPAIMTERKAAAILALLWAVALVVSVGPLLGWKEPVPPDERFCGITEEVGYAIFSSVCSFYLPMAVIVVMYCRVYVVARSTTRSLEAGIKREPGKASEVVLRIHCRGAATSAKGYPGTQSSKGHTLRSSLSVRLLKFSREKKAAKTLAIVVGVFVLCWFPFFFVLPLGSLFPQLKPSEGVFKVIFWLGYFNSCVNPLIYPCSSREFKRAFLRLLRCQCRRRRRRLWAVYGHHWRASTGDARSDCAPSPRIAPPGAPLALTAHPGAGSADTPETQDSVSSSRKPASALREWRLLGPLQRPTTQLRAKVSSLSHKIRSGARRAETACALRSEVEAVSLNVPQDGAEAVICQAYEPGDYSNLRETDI
T1 sequence (P43140 whole entry): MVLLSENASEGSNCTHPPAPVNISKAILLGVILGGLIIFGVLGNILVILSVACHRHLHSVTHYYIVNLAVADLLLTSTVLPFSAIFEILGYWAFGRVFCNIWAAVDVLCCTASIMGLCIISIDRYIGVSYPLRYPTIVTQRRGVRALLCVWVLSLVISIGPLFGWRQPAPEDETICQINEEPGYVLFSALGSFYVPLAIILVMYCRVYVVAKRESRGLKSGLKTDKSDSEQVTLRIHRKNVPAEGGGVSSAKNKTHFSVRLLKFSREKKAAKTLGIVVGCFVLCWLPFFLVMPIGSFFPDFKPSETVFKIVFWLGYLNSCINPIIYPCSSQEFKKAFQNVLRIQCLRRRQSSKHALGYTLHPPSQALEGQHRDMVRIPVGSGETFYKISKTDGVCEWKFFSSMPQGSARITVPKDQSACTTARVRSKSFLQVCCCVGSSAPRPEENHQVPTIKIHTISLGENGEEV
Procedure, shortened: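 Membranes from Sprague-Dawley rat cortex, sucrose/Tris homogenate washed three times. Assayed in 140 mM NaCl/5 mM MgCl2/50 mM Tris-HCl pH 7.4. 200 µg protein incubated with 0.8 nM [3H]prazosin; 10 µM phentolamine defined nonspecific binding. Nine concentrations in duplicate; IC50 from sigmoidal fit.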

Mus musculus = species on record: Mus musculus; assay: Effective dose for protection against MES seizures in mice; assay type: functional
Procedure, shortened: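 Male Swiss Webster mice (23-27 g, food and water ad libitum), compound given iv as 5 mg/mL solution in 0.2 M Tris. Seizure protection tested 2 min after dosing; corneal electroshock, rectangular pulses 50 mA, 60-75 Hz, 0.8 ms width, 0.2 s train. Seizure scored as tonic hind-limb extension. ED50 with 95% confidence limits; at least 24 animals per compound.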

Glutamate NMDA receptor; Grin1/Grin2c, sequence (Q00961 whole entry, other chains not shown): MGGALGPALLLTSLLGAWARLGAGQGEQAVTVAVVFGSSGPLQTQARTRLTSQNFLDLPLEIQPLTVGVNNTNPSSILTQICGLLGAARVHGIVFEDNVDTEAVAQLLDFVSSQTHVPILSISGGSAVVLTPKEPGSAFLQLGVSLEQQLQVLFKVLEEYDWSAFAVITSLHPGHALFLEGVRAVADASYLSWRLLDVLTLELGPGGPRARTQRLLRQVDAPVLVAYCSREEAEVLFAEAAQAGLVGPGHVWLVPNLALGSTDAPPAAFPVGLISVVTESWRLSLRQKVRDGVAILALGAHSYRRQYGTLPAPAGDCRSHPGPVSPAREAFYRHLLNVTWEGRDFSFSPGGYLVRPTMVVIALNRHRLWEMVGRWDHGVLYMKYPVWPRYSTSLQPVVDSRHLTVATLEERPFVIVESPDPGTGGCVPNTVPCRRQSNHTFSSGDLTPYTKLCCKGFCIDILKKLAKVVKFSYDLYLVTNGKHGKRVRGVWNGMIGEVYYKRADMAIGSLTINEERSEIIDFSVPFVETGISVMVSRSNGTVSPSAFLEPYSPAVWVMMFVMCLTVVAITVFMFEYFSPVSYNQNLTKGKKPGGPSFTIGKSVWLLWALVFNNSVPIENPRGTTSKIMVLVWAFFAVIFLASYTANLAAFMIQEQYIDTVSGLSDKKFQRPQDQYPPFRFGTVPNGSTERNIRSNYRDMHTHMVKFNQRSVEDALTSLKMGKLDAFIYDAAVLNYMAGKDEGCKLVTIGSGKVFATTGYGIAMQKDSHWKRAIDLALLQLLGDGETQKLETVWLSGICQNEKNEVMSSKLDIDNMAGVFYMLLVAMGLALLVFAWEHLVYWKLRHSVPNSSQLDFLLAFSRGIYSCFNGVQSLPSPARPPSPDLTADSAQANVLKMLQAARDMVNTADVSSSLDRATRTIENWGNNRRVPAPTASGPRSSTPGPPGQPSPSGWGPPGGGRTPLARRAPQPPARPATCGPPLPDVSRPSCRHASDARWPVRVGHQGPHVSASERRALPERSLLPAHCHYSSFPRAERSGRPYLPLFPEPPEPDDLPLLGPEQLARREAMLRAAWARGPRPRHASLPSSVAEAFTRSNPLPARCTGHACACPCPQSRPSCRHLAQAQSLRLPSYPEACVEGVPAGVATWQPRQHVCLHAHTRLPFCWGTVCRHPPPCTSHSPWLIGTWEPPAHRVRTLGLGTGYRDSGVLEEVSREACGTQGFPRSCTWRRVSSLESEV
Glutamate NMDA receptor; Grin1/Grin2b, sequence (Q00960 whole entry, other chains not shown): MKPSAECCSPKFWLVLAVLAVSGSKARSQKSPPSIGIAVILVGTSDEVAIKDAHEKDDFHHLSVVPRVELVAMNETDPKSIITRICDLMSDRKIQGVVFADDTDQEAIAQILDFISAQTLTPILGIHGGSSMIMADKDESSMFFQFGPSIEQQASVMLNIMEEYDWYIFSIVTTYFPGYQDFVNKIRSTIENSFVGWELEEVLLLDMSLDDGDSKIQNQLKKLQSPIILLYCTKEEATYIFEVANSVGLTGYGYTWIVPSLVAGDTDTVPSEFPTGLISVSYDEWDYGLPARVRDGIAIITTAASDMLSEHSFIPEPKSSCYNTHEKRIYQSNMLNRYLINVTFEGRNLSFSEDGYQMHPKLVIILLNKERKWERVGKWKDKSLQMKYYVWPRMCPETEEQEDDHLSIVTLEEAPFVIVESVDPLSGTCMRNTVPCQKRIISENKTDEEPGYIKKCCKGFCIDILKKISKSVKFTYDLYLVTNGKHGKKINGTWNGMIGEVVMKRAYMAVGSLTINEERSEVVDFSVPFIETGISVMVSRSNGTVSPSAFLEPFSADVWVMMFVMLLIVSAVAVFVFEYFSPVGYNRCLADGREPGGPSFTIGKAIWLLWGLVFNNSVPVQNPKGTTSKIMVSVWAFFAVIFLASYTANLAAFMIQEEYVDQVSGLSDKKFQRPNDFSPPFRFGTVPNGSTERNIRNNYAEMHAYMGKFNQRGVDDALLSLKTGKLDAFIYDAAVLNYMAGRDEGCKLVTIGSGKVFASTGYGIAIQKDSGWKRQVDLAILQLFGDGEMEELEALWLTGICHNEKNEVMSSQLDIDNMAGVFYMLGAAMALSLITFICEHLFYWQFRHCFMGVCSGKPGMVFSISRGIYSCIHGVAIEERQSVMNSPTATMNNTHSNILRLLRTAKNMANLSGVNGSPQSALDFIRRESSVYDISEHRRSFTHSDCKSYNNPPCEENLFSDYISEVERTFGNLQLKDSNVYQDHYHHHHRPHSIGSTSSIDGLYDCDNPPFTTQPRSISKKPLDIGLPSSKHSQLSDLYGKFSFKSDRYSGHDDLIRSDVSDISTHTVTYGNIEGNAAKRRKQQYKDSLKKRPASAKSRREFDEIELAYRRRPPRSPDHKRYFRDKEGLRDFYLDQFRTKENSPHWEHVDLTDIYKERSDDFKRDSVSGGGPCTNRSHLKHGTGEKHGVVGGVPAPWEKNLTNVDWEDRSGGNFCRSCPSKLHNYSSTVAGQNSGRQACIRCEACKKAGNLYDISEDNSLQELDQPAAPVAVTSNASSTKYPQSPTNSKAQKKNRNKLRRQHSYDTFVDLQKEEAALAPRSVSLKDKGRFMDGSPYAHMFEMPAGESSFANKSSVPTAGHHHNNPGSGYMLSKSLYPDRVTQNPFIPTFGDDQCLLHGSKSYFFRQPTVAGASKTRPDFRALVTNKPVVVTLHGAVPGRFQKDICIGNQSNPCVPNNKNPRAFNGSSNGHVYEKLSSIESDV
D(2) dopamine receptor, sequence (P61169 whole entry): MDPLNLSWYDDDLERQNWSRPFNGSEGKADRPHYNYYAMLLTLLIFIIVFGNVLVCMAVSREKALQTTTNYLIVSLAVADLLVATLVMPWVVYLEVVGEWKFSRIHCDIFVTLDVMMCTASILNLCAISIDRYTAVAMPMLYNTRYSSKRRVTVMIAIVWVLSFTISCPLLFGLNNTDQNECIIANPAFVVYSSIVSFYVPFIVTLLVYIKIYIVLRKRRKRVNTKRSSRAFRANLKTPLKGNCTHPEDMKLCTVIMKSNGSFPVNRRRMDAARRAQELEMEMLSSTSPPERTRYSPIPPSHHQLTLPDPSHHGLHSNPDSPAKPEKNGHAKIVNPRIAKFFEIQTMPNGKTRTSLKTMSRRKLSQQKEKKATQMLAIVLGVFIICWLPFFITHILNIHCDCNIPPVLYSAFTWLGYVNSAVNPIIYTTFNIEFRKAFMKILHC
Glutamate NMDA receptor; Grin1/Grin2a, sequence (Q00959 whole entry, other chains not shown): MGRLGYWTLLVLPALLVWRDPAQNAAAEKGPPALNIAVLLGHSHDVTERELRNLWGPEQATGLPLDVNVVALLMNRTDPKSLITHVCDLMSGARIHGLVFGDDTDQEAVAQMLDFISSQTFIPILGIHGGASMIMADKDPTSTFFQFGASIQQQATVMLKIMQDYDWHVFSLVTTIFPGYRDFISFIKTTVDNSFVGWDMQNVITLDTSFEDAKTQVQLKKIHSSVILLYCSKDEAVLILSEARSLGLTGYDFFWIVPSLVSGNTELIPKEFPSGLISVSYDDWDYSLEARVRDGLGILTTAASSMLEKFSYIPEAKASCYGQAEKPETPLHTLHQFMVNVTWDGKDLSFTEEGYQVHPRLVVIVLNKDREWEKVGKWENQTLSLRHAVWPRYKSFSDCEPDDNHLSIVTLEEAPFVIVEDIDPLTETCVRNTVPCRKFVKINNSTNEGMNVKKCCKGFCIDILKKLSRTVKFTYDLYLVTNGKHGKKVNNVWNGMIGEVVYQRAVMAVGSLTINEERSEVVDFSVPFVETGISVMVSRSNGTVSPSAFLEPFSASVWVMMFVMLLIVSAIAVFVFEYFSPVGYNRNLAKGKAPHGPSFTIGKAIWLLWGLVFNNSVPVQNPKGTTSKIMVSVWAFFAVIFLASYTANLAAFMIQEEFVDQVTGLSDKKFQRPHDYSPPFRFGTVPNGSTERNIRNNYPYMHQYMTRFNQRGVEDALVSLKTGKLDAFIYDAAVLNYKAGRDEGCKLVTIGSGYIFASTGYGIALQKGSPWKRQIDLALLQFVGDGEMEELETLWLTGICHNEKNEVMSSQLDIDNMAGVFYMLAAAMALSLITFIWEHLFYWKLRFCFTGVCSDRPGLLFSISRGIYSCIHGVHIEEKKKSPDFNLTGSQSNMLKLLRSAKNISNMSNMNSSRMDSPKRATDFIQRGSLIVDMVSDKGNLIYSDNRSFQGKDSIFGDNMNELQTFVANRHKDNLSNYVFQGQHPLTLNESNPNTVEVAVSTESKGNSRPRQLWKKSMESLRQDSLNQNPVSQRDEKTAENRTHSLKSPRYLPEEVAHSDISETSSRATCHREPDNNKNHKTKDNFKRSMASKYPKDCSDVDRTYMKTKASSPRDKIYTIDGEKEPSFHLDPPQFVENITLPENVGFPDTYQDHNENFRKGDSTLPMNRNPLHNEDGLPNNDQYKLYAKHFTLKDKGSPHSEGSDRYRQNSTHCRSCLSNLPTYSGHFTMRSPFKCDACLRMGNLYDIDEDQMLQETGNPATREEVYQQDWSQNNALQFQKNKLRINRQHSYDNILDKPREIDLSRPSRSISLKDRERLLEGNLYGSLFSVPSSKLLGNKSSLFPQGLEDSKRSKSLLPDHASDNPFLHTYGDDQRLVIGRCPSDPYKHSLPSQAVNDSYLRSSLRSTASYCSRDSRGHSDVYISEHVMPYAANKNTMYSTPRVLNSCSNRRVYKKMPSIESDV

| SMILES | IC50 [1] | IC50 [2] | IC50 [3] | IC50 (D(2) dopamine receptor) | IC50 [4] | ED50 (Mus musculus) |
| --- | --- | --- | --- | --- | --- | --- |
| Oc1ccc(C2CCN(CCOCc3ccccc3)CC2)cc1 | > 100 µM | 59 µM | 0.019 µM |  |  |  |
| CCCCN1CCC(c2ccc(O)cc2)CC1 | > 100 µM | > 100 µM | 61 µM |  |  |  |
| Oc1ccc(CC2CCN(CCCCc3ccccc3)CC2)cc1 | > 100 µM | > 100 µM | 0.071 µM |  |  |  |
| Br.Oc1ccc(C2CCN(CCCCc3ccccc3)CC2)cc1 | > 100 µM | > 100 µM | 0.022 µM | 1.2 µM | 0.54 µM | 0.23 mg/kg |
| COc1ccc(C2CCN(CCCCc3ccccc3)CC2)cc1.Cl | > 100 µM | > 100 µM | > 100 µM | 0.41 µM | 1.7 µM | 0.56 mg/kg |
| Oc1ccc(C2CCN(CCCCCc3ccccc3)CC2)cc1 | > 100 µM | > 100 µM | 0.075 µM |  |  |  |
| Oc1ccc(C2=CCN(CCCCc3ccccc3)CC2)cc1 | > 100 µM | > 100 µM | 0.011 µM |  |  |  |
| Oc1ccc(C2CCN(CCCc3ccccc3)CC2)cc1 | > 100 µM | 51 µM | 0.074 µM |  |  |  |
| Oc1ccc(CCCCN2CCC(c3ccccc3)CC2)cc1 | > 100 µM | 43 µM | 0.23 µM |  |  |  |
| Oc1ccc(C2(O)CCN(CCCCc3ccccc3)CC2)cc1 | > 100 µM | 62 µM | 0.012 µM | 22 µM | 2.2 µM | 2.3 mg/kg |
| Oc1ccc(CC2CCN(CCCc3ccccc3)CC2)cc1 | > 100 µM | > 100 µM | 0.059 µM |  |  |  |
| Oc1ccc(C2CCN(CCCCCc3ccccc3)C2)cc1 (stereo not drawn) | > 100 µM | 41 µM | 0.017 µM |  |  |  |
| Oc1ccc(C2CCN(CCCCc3ccccc3)C2)cc1 (stereo not drawn) | > 100 µM | 52 µM | 0.13 µM |  |  |  |
| Oc1ccc(C2CCN(CC(O)CCc3ccccc3)CC2)cc1 (stereo not drawn) | > 100 µM | > 100 µM | 0.019 µM | 5.9 µM | 1.4 µM | 0.46 mg/kg |
| Oc1ccc(C2(O)CCN(CC(O)CCc3ccccc3)CC2)cc1 (stereo not drawn) | > 100 µM |  | 0.026 µM | 105 µM | 14 µM | 5.7 mg/kg |
| c1ccc(CCCCN2CCC(c3ccccc3)CC2)cc1 | > 100 µM | > 100 µM | 2.2 µM |  |  |  |
| Oc1ccc(CC2CCN(CCC#Cc3ccccc3)CC2)cc1 | > 100 µM | > 100 µM | 0.8 µM |  |  |  |
| Oc1ccc(CC2CCN(CC#Cc3ccccc3)CC2)cc1 | > 100 µM | > 100 µM | 0.18 µM |  |  |  |
